How the values were obtained:
[1] = Antiproliferative activity against human A16-F10 cells after 48 hrs by MTT assay; type: functional, cell-based; conditions: A16-F10, 48 h
Summary of the method: (§1)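 Cells were seeded at 7 × 10³ per well and, after 24 h, exposed while growing exponentially to a range of concentrations for 48 h. MTT (5 mg/mL stock in PBS) was added for 6 h, followed by 10% SDS in 0.01 N HCl for a further 4 h at 37 °C, then absorbance read at 570 nm. Survival was taken as % of untreated cells. IC50 came from 6-well replicates in at least two independent experiments.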

HepG2 [2] = test: Antiproliferative activity against human HepG2 cells after 48 hrs by MTT assay; type: functional, cell-based; conditions: HepG2, 48 h; summary of the method: as §1
[3] = molecular target: Epidermal growth factor receptor (Homo sapiens, UniProt P00533); test: Inhibition of EGFR expressed in baculovirus infected Sf9 cells assessed as inhibition of autophosphorylation preincubated for 10 mins measured after 1 hr by DELFIA/Time-Resolved Fluorometry
Epidermal growth factor receptor, sequence (P00533 whole entry): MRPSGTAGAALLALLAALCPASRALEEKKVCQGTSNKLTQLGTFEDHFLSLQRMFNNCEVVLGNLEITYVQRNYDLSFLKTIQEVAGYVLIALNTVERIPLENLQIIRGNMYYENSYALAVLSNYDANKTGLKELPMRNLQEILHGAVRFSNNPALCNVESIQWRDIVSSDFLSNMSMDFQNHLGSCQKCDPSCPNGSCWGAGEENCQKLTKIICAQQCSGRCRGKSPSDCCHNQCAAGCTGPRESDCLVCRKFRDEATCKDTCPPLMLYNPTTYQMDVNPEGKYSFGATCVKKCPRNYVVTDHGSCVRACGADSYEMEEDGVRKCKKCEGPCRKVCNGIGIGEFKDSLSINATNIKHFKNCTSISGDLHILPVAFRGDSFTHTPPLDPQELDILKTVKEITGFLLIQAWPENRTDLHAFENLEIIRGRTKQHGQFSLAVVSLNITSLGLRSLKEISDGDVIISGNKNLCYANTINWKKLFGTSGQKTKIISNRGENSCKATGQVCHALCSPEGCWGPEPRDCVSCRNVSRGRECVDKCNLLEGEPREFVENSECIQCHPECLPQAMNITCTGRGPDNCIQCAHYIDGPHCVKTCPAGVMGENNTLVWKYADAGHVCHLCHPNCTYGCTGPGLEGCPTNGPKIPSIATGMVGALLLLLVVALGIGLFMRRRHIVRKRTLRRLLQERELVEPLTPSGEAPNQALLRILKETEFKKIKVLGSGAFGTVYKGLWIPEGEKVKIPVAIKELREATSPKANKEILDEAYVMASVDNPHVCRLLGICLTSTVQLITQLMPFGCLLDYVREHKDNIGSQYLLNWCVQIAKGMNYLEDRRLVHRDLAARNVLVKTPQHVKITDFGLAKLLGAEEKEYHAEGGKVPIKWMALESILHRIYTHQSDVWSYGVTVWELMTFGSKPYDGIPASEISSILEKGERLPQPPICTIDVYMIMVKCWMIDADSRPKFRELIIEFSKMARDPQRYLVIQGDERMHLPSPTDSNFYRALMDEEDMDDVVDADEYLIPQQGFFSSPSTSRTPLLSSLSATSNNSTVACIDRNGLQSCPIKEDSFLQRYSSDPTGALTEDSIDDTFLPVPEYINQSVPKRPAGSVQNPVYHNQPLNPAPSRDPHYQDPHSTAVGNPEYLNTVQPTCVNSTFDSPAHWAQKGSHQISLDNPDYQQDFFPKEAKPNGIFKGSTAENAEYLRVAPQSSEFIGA

HepG2 [4] = test: Induction of apoptosis in human HepG2 cells assessed as apoptotic cells at 2 uM after 3 days using annexin-V/PI double staining by flow cytometry (reference value: 0.98%); type: functional
HepG2 [5] = test: Induction of apoptosis in human HepG2 cells assessed as apoptotic cells at 1 uM after 3 days using annexin-V/PI double staining by flow cytometry (reference value: 0.98%); type: functional
HepG2 [6] = test: Induction of apoptosis in human HepG2 cells after 3 days using annexin-V/PI double staining by flow cytometry; type: functional, cell-based

| SMILES | IC50 (HepG2 [2]) [µM] | IC50 [3] [µM] | IC50 [1] [µM] | Activity (HepG2 [4]) [%] | Activity (HepG2 [5]) [%] | Activity (HepG2 [6]) |
| --- | --- | --- | --- | --- | --- | --- |
| Clc1cccc(Nc2ncnc3ccc(NCc4ccc(Br)cc4)cc23)c1 | 3.81 | 5.67 | 4.01 |  |  |  |
| Clc1cccc(Nc2ncnc3ccc(NCc4ccccc4Cl)cc23)c1 | 5.33 |  | 7.12 |  |  |  |
| Clc1cccc(Nc2ncnc3ccc(NCc4ccccc4Br)cc23)c1 | 4.17 |  | 5.83 |  |  |  |
| Oc1ccccc1CNc1ccc2ncnc(Nc3cccc(Cl)c3)c2c1 | 2.08 | 3.54 | 3.18 |  |  |  |
| COc1ccc(CNc2ccc3ncnc(Nc4cccc(Br)c4)c3c2)cc1 | 5.43 |  | 10.4 |  |  |  |
| COc1ccccc1CNc1ccc2ncnc(Nc3cccc(Br)c3)c2c1 | 8.82 | 11.2 | 12.5 |  |  |  |
| Clc1ccccc1CNc1ccc2ncnc(Nc3cccc(Br)c3)c2c1 | 1.82 |  | 3.74 |  |  |  |
| C#Cc1cccc(Nc2ncnc3cc(OCCOC)c(OCCOC)cc23)c1 [ERLOTINIB] |  |  | 0.02 |  |  |  |
| Brc1cccc(Nc2ncnc3ccc(NCc4ccccc4Br)cc23)c1 | 2.76 |  | 4.38 |  |  |  |
| COc1ccc(CNc2ccc3ncnc(Nc4cccc(Cl)c4)c3c2)cc1 | 5.26 |  | 8.43 |  |  |  |
| COc1ccccc1CNc1ccc2ncnc(Nc3cccc(Cl)c3)c2c1 | 9.85 | 13.9 | 14.8 |  |  |  |
| Fc1ccc(CNc2ccc3ncnc(Nc4cccc(Cl)c4)c3c2)cc1 | 2.69 |  | 2.95 |  |  |  |
| Clc1ccc(CNc2ccc3ncnc(Nc4cccc(Cl)c4)c3c2)cc1 | 1.78 | 4.41 | 2.67 |  |  |  |

Now from value to compound, other results behind:

| IC50 (HepG2 [2]) [µM] | IC50 [3] [µM] | SMILES | IC50 [1] [µM] | Activity (HepG2 [4]) [%] | Activity (HepG2 [5]) [%] | Activity (HepG2 [6]) |
| --- | --- | --- | --- | --- | --- | --- |
| 0.92 | 1.64 | Clc1ccc(CNc2ccc3ncnc(Nc4cccc(Br)c4)c3c2)cc1 | 1.82 |  |  |  |
| 1.41 | 3.13 | Brc1ccc(CNc2ccc3ncnc(Nc4cccc(Br)c4)c3c2)cc1 | 2.21 |  |  |  |
| 1.77 |  | Fc1ccc(CNc2ccc3ncnc(Nc4cccc(Br)c4)c3c2)cc1 | 2.09 |  |  |  |
| 1.52 | 1.87 | Oc1ccc(CNc2ccc3ncnc(Nc4cccc(Cl)c4)c3c2)cc1 | 1.58 |  |  |  |
| 0.28 |  | Oc1ccc(CNc2ccc3ncnc(Nc4cccc(Br)c4)c3c2)cc1 | 0.59 | 54.2 | 20.8 | Dose-dependent effect |
| 1.26 | 3.22 | Oc1ccccc1CNc1ccc2ncnc(Nc3cccc(Br)c3)c2c1 | 1.87 |  |  |  |

— ChEMBL document CHEMBL1926595, “Design and synthesis of 4,6-substituted-(diaphenylamino)quinazolines as potent EGFR inhibitors with antitumor activity” (Bioorg Med Chem, 2012)
